Data set [1] has as its target T1, recombinant human CES1 (Homo sapiens, UniProt P23141).
T1 sequence (P23141 18-567): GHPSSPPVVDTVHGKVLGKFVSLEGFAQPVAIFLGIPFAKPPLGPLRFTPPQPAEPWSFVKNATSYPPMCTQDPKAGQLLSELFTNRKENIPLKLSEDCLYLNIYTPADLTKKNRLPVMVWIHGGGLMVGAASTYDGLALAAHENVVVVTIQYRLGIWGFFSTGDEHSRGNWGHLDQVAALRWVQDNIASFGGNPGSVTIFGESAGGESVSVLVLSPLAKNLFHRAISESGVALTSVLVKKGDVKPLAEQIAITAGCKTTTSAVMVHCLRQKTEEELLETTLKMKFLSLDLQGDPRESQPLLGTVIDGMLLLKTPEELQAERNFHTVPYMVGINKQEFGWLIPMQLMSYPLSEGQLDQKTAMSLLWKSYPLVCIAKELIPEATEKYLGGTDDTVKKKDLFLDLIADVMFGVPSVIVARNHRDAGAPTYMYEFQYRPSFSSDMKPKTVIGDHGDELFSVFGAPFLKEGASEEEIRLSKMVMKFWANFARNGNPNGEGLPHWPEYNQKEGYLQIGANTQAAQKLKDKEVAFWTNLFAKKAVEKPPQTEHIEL
The data set is described as follows: Hydrolysis of 2AG and PG-Gs by recombinant CES1. The note with it: for kcat / Km: human CES1, average ± SE of 2-4 independent experiments. Type of data set: biochemical.

The target in data set [2] is T2, recombinant human CES2 (Homo sapiens, UniProt O00748).
T2 sequence (O00748 27-559): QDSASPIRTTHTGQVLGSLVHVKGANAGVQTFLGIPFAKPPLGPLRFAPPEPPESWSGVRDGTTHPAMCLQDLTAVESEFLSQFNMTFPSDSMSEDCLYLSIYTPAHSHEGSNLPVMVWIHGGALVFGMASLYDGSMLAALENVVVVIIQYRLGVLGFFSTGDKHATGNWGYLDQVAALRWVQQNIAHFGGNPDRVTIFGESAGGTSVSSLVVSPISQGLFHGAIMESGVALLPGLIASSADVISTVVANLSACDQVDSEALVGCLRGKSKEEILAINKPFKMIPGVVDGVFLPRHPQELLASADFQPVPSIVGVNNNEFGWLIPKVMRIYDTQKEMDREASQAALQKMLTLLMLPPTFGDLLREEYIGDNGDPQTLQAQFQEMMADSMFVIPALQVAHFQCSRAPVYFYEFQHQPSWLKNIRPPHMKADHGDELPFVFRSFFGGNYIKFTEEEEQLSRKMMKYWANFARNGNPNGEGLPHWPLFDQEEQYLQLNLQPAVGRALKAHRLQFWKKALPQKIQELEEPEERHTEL
The data set is described as follows: Hydrolysis of 2AG and PG-Gs by recombinant CES2. Type of data set: biochemical. The note with it: for kcat / Km: human CES2, average ± SE of 2-4 independent experiments.

The subject of data set [3] is 31-32kDa enzyme in THP1 lysates. The data set is described as follows: Activity-based protein profiling with FP-biotin in THP1 lysate: 31-32kDa enzyme. Format: biochemical, human. An outline of the steps:
(§1)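 THP1 monocyte lysate (1 mg/ml protein in 50 mM Tris-HCl, pH 7.4) was labelled with 2 μM FP-biotin for 1 h at room temperature. Irreversible inhibitors were preincubated for 30 min (37°C) before the probe. For the reversible inhibitor, lysate received inhibitor, then 0.2 μM FP-biotin for 7.5 min, short of full labelling. Reactions were stopped in reducing SDS loading buffer (95°C, 5 min), run on SDS-PAGE and blotted with avidin-HRP.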

For data set [4], the system named is lipid glyceryl ester hydrolase activities of THP1 monocyte lysates.
In data set [5] the target is T3, native CES1 in THP1 lysates (Homo sapiens, UniProt P23141).
T3 sequence (P23141 18-567): T1 sequence (P23141 18-567)
As to the kind of experiment: Activity-based protein profiling with FP-biotin in THP1 lysate: CES1. Format: biochemical. Put shortly:
as §1

Data set [6] concerns the target T4, recombinant human MAGL (Homo sapiens, UniProt Q99685).
T4 sequence (Q99685 1-303): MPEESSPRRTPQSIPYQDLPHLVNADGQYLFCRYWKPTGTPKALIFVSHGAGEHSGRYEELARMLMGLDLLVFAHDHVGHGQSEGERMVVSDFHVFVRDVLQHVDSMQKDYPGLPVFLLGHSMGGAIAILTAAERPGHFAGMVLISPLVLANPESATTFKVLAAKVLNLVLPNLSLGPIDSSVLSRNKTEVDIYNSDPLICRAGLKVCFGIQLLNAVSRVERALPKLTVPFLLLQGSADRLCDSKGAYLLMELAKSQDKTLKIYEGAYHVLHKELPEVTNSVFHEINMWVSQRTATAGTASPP
As to the kind of experiment: Off-target test: 2AG hydrolysis by recombinant human MAGL with S-3030. The note with it: S-3030 50 μM, 2AG 25 μM, 10 min pre-incubation. Format: biochemical.

The subject of data set [7] is CES1-depleted THP1 monocyte lysates. As to the kind of experiment: PG-G and 2AG hydrolysis by CES1-immunodepleted THP1 monocyte lysates. Type of data set: biochemical, human. The note with it: 25 μM PG-G or 10 μM 2AG, 30 min; versus preimmune IgG control. Put shortly: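 THP1 monocyte lysate was solubilised in 50 mM Tris-HCl (pH 7.4) with 0.5% w/v Brij (1 h, 4°C). It was then incubated overnight with anti-CES1 or preimmune IgG plus protein A-agarose, and depletion was checked by western blot. Substrate (25 μM PG-G or 10 μM 2AG) in the same buffer was preheated 5 min at 37°C, then started with 10-30 μg supernatant lysate; 2AG ran 30 min. Reactions were run in duplicate or triplicate across ≥2 IP experiments, compared by Student's t-test.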

Data set [8] addresses T4, recombinant human MAGL. Format: biochemical. The note with it: substrate 25 μM, 15 min, recombinant human enzymes. An outline of the steps: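 Purified recombinant human enzymes were compared; CES1 was expressed in baculovirus-infected Spodoptera frugiperda cells.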
For data set [9], the target named is T1, recombinant human CES1. The data set is described as follows: Off-target test: 2AG hydrolysis by recombinant human CES1 with NAM. The note with it: NAM 50 μM, 2AG 25 μM, 10 min pre-incubation. Type of data set: biochemical.
Data set [10] relates to THP1 macrophages. As to the kind of experiment: In situ formation of PG-Gs by LPS-primed THP1 macrophages given exogenous 2AG. The note with it: indomethacin 3 μM added along with CPO prior to 2AG. Format: cell-based, human.
In data set [11] the target is T1, recombinant human CES1. As to the kind of experiment: Recombinant human CES1 activity using pNPV as substrate. Type of data set: biochemical. The note with it: data not shown.
Substrate in data set [12]: CCCCC/C=C\C/C=C\C/C=C\C/C=C\CCCC(=O)OC(CO)CO
The data set is described as follows: Hydrolysis of 2AG and PG-Gs by recombinant CES1. Format: biochemical. The note with it: other: human CES1; average ± SE of 2-4 independent experiments; pH 7.4; 37.0 °C.

Substrate in data set [13]: CCCCC/C=C\C/C=C\C/C=C\C/C=C\CCCC(=O)OC(CO)CO
As to the kind of experiment: Hydrolysis of 2AG and PG-Gs by recombinant CES2. The note with it: other: human CES2; average ± SE of 2-4 independent experiments; pH 7.4; 37.0 °C. Type of data set: biochemical.

[14] abbreviates: maximal inhibition using 100 μM S-3030.

Values joined by “and” are separate entries in the source; they are usually repeats but may differ in a detail not shown here. Equal entries are not always repeated. “Also recorded” adds a separate entry of the source.

As to `CCCCC/C=C\C/C=C\C/C=C\C/C=C\CCCC(=O)NCCO` [AEA, arachidonoyl ethanolamide], in data set [1] (amide-containing substrate), the “hydrolysis of AEA by recombinant CES1” value is on record as “neither enzyme could hydrolyze”. Also, the “hydrolysis of AEA by recombinant CES2” value in data set [2] (amide-containing substrate) is listed as “neither enzyme could hydrolyze”.
The term IC50 denotes the concentration at which inhibition is half-maximal. Higher therefore signals weaker potency. Regarding `O=C1C(=O)c2sccc2-c2ccsc21` [S-3030, thieno[3,2-e][1]benzothiophene-4,5-dione], in data set [3] (S-3030 0-100 μM, FP-biotin 0.2 μM, 7.5 min), the “inhibition of the 31-32kDa enzyme (FP-biotin band intensity)” value was “not reduced”. Further, in data set [4] (setting [14]), the “inhibition of 2AG hydrolysis in THP1 monocyte lysate” value was 55% and 50%; the “inhibition of PGE2-G hydrolysis in THP1 monocyte lysate” value is 97% and > 95%; the “inhibition of PGF2α-G hydrolysis in THP1 monocyte lysate” value was 80%. The 50% inhibitory concentration (IC50) in data set [5] was ~23 µM. In addition, the “inhibition of recombinant human MAGL activity” value in data set [6] is “did not inhibit; also recorded: does not inhibit”.
For orientation: kcat means the number of substrate molecules converted per active site and unit of time at saturation. In the case of `CCCCC/C=C\C/C=C\C/C=C\C/C=C\CCCC(=O)OC(CO)CO` [2AG, 2-arachidonoylglycerol], the “reduction of hydrolysis activity of CES1-depleted lysate” value (shortened to “reduction … of CES1-depleted lysate”) in [7] is given as 64%. Also, in data set [4] (25 μM substrate, no inhibitor), the “control THP1 lysate hydrolysis activity” value was 2.5 nmol product/min/mg protein. The kcat in [1] was found to be 59 min⁻¹; in [2], 43 min⁻¹.
The term Km denotes the substrate concentration at which the rate is half of its maximum. For the molecule “prostaglandin E2 glyceryl ester [PGE2-G]”, the “reduction … of CES1-depleted lysate” value in data set [7] is 80%. In addition, in data set [1], the Michaelis-Menten constant (Km) is 250 ± 60 µM and the catalytic constant (kcat) is 90 ± 16^b min^−1. Also, the “hydrolysis rate by MAGL relative to CES1” value in data set [8] was found to be 2 fold. In data set [2], the Km is 705 ± 380 µM and the kcat is 150 ± 81 min⁻¹.
“prostaglandin F2α glyceryl ester [PGF2α-G]”: the “reduction … of CES1-depleted lysate” value in data set [7] turned out to be 50%. For the same molecule, in data set [1], the Km is 93 ± 43 µM and the turnover number (kcat) is reported as 29 ± 3.5^a,b min^−1. The “hydrolysis rate by MAGL relative to CES1” value in data set [8] is on record as 4 fold. Also, in [2], the “hydrolysis relative to PGE2-G using CES2 (judged by kcat/Km)” value stood at 6.5 fold, the Km worked out at 35 ± 4.1 µM and the kcat is 49 ± 5.4^a min^−1. For the same molecule, in [2] (Table 1), the “hydrolysis by CES2 relative to CES1” value was “three times faster”.
With `CCCCC/C=C\C/C=C\C/C=C\C/C=C\CCCC(=O)N1C(=O)C=CC1=O` [NAM, N-arachidonoyl maleimide], the “inhibition of recombinant CES1 activity toward 2AG” value in data set [9] is recorded as “inhibits”.
Take `COc1ccc2c(c1)c(CC(=O)O)c(C)n2C(=O)c1ccc(Cl)cc1` [indomethacin]: the “formation of PG-Gs by THP1 macrophages” value in data set [10] was “blocked formation of PG-Gs”.
On to `CN(Cc1cccc(-c2ccncc2)c1)C(=O)Oc1ccc(-c2ccc(C(N)=O)cc2)cc1` [WWL70], for which, in data set [4] (specific ABHD6 inhibitor), the “inhibition of 2AG hydrolytic activity in THP1 cell lysate” value is on record as “did not inhibit; also recorded: does not inhibit”.
For the molecule `O=C(Oc1ccc([N+](=O)[O-])cc1)N1CCC(C(O)(c2ccc3c(c2)OCO3)c2ccc3c(c2)OCO3)CC1` [JZL184], the “inhibition of the 31-32kDa enzyme (FP-biotin activity probe)” value in data set [3] (concentrations as high as 100 μM, 30 min) was “not inhibited”. Also, the “reduction of PGF2α-G hydrolytic activity in THP1 monocyte lysate” value in data set [4] (maximal reduction by JZL184) worked out at 80%. Besides, the “inhibition of CES1 in THP1 cell lysate (FP-biotin activity blot)” value in data set [5] (JZL184 as low as 0.1 μM) is listed as “completely inhibit”. In addition, the “inhibition of recombinant human CES1 activity using pNPV as substrate” value in [11] is “potently inhibit”.

B1: recombinant human CES1 (Homo sapiens) (protein)
chain: T1 sequence (P23141 18-567)
With B1, in [12], the Km is 49 ± 11 µM and the kcat came to 0.983 ± 0.0667 s⁻¹.

B2: recombinant human CES2 (Homo sapiens) (protein)
chain: T2 sequence (O00748 27-559)
Turning to B2, in data set [13], the Km amounted to 46 ± 13 µM and the kcat was 0.717 ± 0.0667 s⁻¹.

The values are drawn from paper PMC4065498 (Chemical research in toxicology, 2010).
